Results on five molecules are retold here after publication PMC3176992 (Molecular psychiatry, 2010).

Entries after “also recorded” stand apart in the source; their conditions may differ. Peptide text beside a SMILES is read from it. * marks the point of attachment. Cbz = O=C(OCc1ccccc1)*

One experiment concerns TNIK. Description: TNIK level and phosphorylation in primary hippocampal neurons. It counts as cell-based, rat. As to conditions: 10 µM MG132 or 25 µg/ml leupeptin for 7 h, then 10 µM peptide 40 min; N=4.
Another experiment has as its system PSD-95. As to the kind of experiment: PSD-95 level in primary hippocampal neurons. As to conditions: 10 µM MG132 or 25 µg/ml leupeptin for 7 h, then 10 µM peptide 40 min; N=4. It counts as cell-based, rat.
For another experiment, the system named is GluR1. As to the kind of experiment: GluR1 level in primary hippocampal neurons. It counts as cell-based, rat. The settings on record: 10 µM MG132 or 25 µg/ml leupeptin for 7 h, then 10 µM peptide 40 min; N=4.
The test system of the next experiment is TNIK in NIH3T3 cells. As to the kind of experiment: TNIK-induced cell rounding assay. It counts as cell-based. The settings on record: for inhibition of TNIK-induced cell rounding: NIH3T3 cells co-transfected with HA-TNIK WT and DISC1 construct. A digest of the protocol: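 NIH3T3 cells in DMEM with 10% heat-inactivated FBS, seeded at 40–80% density and co-transfected 24 h later (Lipofectamine 2000) with HA-tagged TNIK and Myc-tagged DISC1 constructs. Immunofluorescence staining with anti-HA/anti-Myc antibodies. Rounding was scored as cell length-to-breadth ratio measured from TNIK (HA) staining.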

In the next experiment the test system is HA-TNIK. As to the kind of experiment: Co-immunoprecipitation of DISC1 with TNIK from HEK293 cells. It counts as binding, human. As to conditions: HA-TNIK and Myc-DISC1 construct coexpressed in HEK293 cells. The method in brief:
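HEK293 cells in DMEM with 10% heat-inactivated FBS, seeded at 40–80% density and transfected 24 h later (Lipofectamine 2000). Lysed in co-IP buffer (50 mM Tris-Cl pH 7.5, 150 mM NaCl, 1 mM EDTA, 1% Triton X-100) with protease/phosphatase inhibitors, 30 min at 4 °C, then cleared at 12000 g. Protein G beads loaded with 1–3 µg antibody for 1 h, incubated with lysate 2 h to overnight at 4 °C, washed, and run on 4–12% Bis-Tris gels for western blot.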

On to `CC(C)C[C@@H](C=O)NC(=O)[C@H](CC(C)C)NC(=O)[C@H](CC(C)C)NC(=O)OCc1ccccc1` [MG132] (Cbz-Leu-Leu-Leu-aldehyde), for which, in the experiment with TNIK, the “dephosphorylation of TNIK at S764, with inhibitor pretreatment” value was “not affected by MG132” and the “dephosphorylation of TNIK at S769, with inhibitor pretreatment” value is “neither affected by MG132 or leupeptin”. The “DISCpep-WT-tat-induced loss of PSD-95, with inhibitor pretreatment” value in the experiment on PSD-95 was “blocked by MG132; also recorded: rescued”. In addition, the “DISCpep-WT-tat-induced loss of GluR1, with inhibitor pretreatment” value in the experiment with GluR1 is reported as “a reciprocal effect observed for GluR1; also recorded: GluR1 degradation still occurred”.
Turning to `CC(=O)N[C@@H](CC(C)C)C(=O)N[C@@H](CC(C)C)C(=O)N[C@H](C=O)CCCNC(=N)N` [leupeptin], the “dephosphorylation of TNIK at S769, with inhibitor pretreatment” value in the experiment with TNIK is listed as “neither affected by MG132 or leupeptin”. Moreover, the “DISCpep-WT-tat-induced loss of PSD-95, with inhibitor pretreatment” value in the experiment on PSD-95 is listed as “not leupeptin”. Further, in the experiment with GluR1, the “DISCpep-WT-tat-induced loss of GluR1, with inhibitor pretreatment” value is reported as “a reciprocal effect observed for GluR1; also recorded: rescued”.

B1: DISC1 AS1: DISC1 containing the mutation VLR336–338AAA, expressed from plasmid (protein)
chain: MPGGGPQGAPAAAGGGGVSHRAGSRDCLPPAACFRRRRLARRPGYMRSSTGPGIGFLSPAVGTLFRFPGGVSGEESHHSESRARQCGLDSRGLLVRSPVSKSAAAPTVTSVRGTSAHFGIQLRGGTRLPDRLSWPCGPGSAGWQQEFAAMDSSETLDASWEAACSDGARRVRAAGSLPSAELSSNSCSPGCGPEVPPTPPGSHSAFTSSFSFIRLSLGSAGERGEAEGCPPSREAESHCQSPQEMGAKAASLDGPHEDPRCLSRPFSLLATRVSADLAQAARNSSRPERDMHSLPDMDPGSSSSLDPSLAGCGGDGSSGSGDAHSWDTLLRKWEPAAADCLLRNRRQMEVISLRLKLQKLQEDAVENDDYDKAETLQQRLEDLEQEKISLHFQLPSRQPALSSFLGHLAAQVQAALRRGATQQASGDDTHTPLRMEPRLLEPTAQDSLHVSITRRDWLLQEKQQLQKEIEALQARMFVLEAKDQQLRREIEEQEQQLQWQGCDLTPLVGQLSLGQLQEVSKALQDTLASAGQIPFHAEPPETIRSLQERIKSLNLSLKEITTKVCMSEKFCSTLRKKVNDIETQLPALLEAKMHAISGNHFWTAKDLTEEIRSLTSEREGLEGLLSKLLVLSSRNVKKLGSVKEDYNRLRREVEHQETAYETSVKENTMKYMETLKNKLCSCKCPLLGKVWEADLEACRLLIQSLQLQEARGSLSVEDERQMDDLEGAAPPIPPRLHSEDKRKTPLKVLEEWKTHLIPSLHCAGGEQKEESYILSAELGEKCEDIGKKLLYLEDQLHTAIHSHDEDLIQSLRRELQMVKETLQAMILQLQPAKEAGEREAAASCMTAGVHEAQA
modifications: left off: Myc, end not stated, kept
B1: the “inhibition of TNIK-induced cell rounding” value in the experiment on TNIK in NIH3T3 cells was “could not inhibit TNIK in cell-based assays”. Further, the “interaction with TNIK (co-IP)” value with HA-TNIK (listed as Myc-DISC1 AS1) is on record as “only showed a weak interaction with TNIK”.

B2: DISC1 WT: wild-type human DISC1 expressed from plasmid (protein)
chain: MPGGGPQGAPAAAGGGGVSHRAGSRDCLPPAACFRRRRLARRPGYMRSSTGPGIGFLSPAVGTLFRFPGGVSGEESHHSESRARQCGLDSRGLLVRSPVSKSAAAPTVTSVRGTSAHFGIQLRGGTRLPDRLSWPCGPGSAGWQQEFAAMDSSETLDASWEAACSDGARRVRAAGSLPSAELSSNSCSPGCGPEVPPTPPGSHSAFTSSFSFIRLSLGSAGERGEAEGCPPSREAESHCQSPQEMGAKAASLDGPHEDPRCLSRPFSLLATRVSADLAQAARNSSRPERDMHSLPDMDPGSSSSLDPSLAGCGGDGSSGSGDAHSWDTLLRKWEPVLRDCLLRNRRQMEVISLRLKLQKLQEDAVENDDYDKAETLQQRLEDLEQEKISLHFQLPSRQPALSSFLGHLAAQVQAALRRGATQQASGDDTHTPLRMEPRLLEPTAQDSLHVSITRRDWLLQEKQQLQKEIEALQARMFVLEAKDQQLRREIEEQEQQLQWQGCDLTPLVGQLSLGQLQEVSKALQDTLASAGQIPFHAEPPETIRSLQERIKSLNLSLKEITTKVCMSEKFCSTLRKKVNDIETQLPALLEAKMHAISGNHFWTAKDLTEEIRSLTSEREGLEGLLSKLLVLSSRNVKKLGSVKEDYNRLRREVEHQETAYETSVKENTMKYMETLKNKLCSCKCPLLGKVWEADLEACRLLIQSLQLQEARGSLSVEDERQMDDLEGAAPPIPPRLHSEDKRKTPLKVLEEWKTHLIPSLHCAGGEQKEESYILSAELGEKCEDIGKKLLYLEDQLHTAIHSHDEDLIQSLRRELQMVKETLQAMILQLQPAKEAGEREAAASCMTAGVHEAQA
modifications: left off: Myc, end not stated, kept
Regarding B2, the “inhibition of TNIK-induced cell rounding” value with TNIK in NIH3T3 cells was “unable to induce cell rounding; also recorded: inhibits TNIK-induced cell rounding”. Also, in the experiment on TNIK in NIH3T3 cells (NIH3T3 cells, co-expressed with TNIK, versus empty vector, N>30), the “length-to-breadth ratio of cells” value is on record as “significantly increased the average length-to-breadth ratio of a cell”. The “interaction with TNIK (co-IP)” value with HA-TNIK was “co-immunoprecipitates with HA-TNIK”.

B3: DISC1 ΔTNIK: DISC1 with amino acids 329–350 deleted, expressed from plasmid (protein)
chain: MPGGGPQGAPAAAGGGGVSHRAGSRDCLPPAACFRRRRLARRPGYMRSSTGPGIGFLSPAVGTLFRFPGGVSGEESHHSESRARQCGLDSRGLLVRSPVSKSAAAPTVTSVRGTSAHFGIQLRGGTRLPDRLSWPCGPGSAGWQQEFAAMDSSETLDASWEAACSDGARRVRAAGSLPSAELSSNSCSPGCGPEVPPTPPGSHSAFTSSFSFIRLSLGSAGERGEAEGCPPSREAESHCQSPQEMGAKAASLDGPHEDPRCLSRPFSLLATRVSADLAQAARNSSRPERDMHSLPDMDPGSSSSLDPSLAGCGGDGSSGSGDAHSWDTISLRLKLQKLQEDAVENDDYDKAETLQQRLEDLEQEKISLHFQLPSRQPALSSFLGHLAAQVQAALRRGATQQASGDDTHTPLRMEPRLLEPTAQDSLHVSITRRDWLLQEKQQLQKEIEALQARMFVLEAKDQQLRREIEEQEQQLQWQGCDLTPLVGQLSLGQLQEVSKALQDTLASAGQIPFHAEPPETIRSLQERIKSLNLSLKEITTKVCMSEKFCSTLRKKVNDIETQLPALLEAKMHAISGNHFWTAKDLTEEIRSLTSEREGLEGLLSKLLVLSSRNVKKLGSVKEDYNRLRREVEHQETAYETSVKENTMKYMETLKNKLCSCKCPLLGKVWEADLEACRLLIQSLQLQEARGSLSVEDERQMDDLEGAAPPIPPRLHSEDKRKTPLKVLEEWKTHLIPSLHCAGGEQKEESYILSAELGEKCEDIGKKLLYLEDQLHTAIHSHDEDLIQSLRRELQMVKETLQAMILQLQPAKEAGEREAAASCMTAGVHEAQA
modifications: left off: Myc, end not stated, kept
For the molecule B3, the “interaction with TNIK (co-IP)” value in the experiment on HA-TNIK (listed as Myc-DISC1 ΔTNIK) is “abolition of interaction with TNIK”.
